Results published in ChEMBL document CHEMBL1148134, “Differentiation- and apoptosis-inducing activities by pentacyclic triterpenes on a mouse melanoma cell line” (J Nat Prod, 2002).
The source made the active and inactive calls. The calls are words filed in the database; no cut-off is given here.

How the values were obtained:
B16 [1] = assay: Growth inhibition of mouse B16 2F2 cells after 3 days; type: functional, cell-based; conditions: B16, 72 h
Procedure, shortened: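 B16 2F2 melanoma subclone, 1 × 10^5 cells per 1 mL aliquot, exposed to a range of triterpene concentrations for 3 days. Viable cells counted as in earlier work. IC50 = concentration giving 50% growth inhibition.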

B16 [2] = assay: Induction of melanogenesis in mouse B16 2F2 cells assessed as intracellular melanin content after 3 days; type: functional; conditions: B16, 72 h, read-out: ED50 (the source's name)
Procedure, shortened: (§1)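 Aliquots of 1 × 10^5 B16 2F2 cells in 1 mL incubated 3 days (72 h) across a triterpene concentration range, including 1.0 and 10 µM. Intracellular melanin content measured per previously described method. ED50 derived from dose-response curves of melanogenesis up-regulation.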

B16 [3] = assay: Induction of apoptosis in mouse B16 2F2 cells assessed as condensation and fragmentation of nuclei at 10 uM after 48 hrs by Hoechst 33258 staining based fluorescence microscopy; type: functional
Procedure, shortened: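 B16 2F2 cells held with or without triterpene at 10 µM for 48 h, collected, washed in PBS, fixed in 1% glutaraldehyde, then stained 30 min with 50 µM Hoechst 33258. Nuclear condensation/fragmentation scored by fluorescence microscopy, apoptotic cells counted manually on at least 200 cells.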

B16 [4] = assay: Induction of melanogenesis in mouse B16 2F2 cells assessed as intracellular melanin content up to 10 uM after 3 days; type: functional, cell-based; procedure, shortened: as §1

| Compound | IC50 (B16 [1]) | EC50 (B16 [2]) | Activity (B16 [3]) | Activity (B16 [4]) |
| --- | --- | --- | --- | --- |
| C[C@H]1[C@H](C)CC[C@]2(C)CC[C@]3(C)C(=CC[C@@H]4[C@@]5(C)CC[C@H](O)C(C)(C)[C@@H]5CC[C@]43C)[C@H]12 | 50 µM | > 50 µM |  |  |
| CC1(C)CC[C@]2(C)CC[C@]3(C)C(=CC[C@@H]4[C@@]5(C)CCC(=O)C(C)(C)[C@@H]5CC[C@]43C)[C@@H]2C1 | 38.7 µM | > 50 µM |  |  |
| C[C@H]1[C@H](C)CC[C@]2(C)CC[C@]3(C)C(=CC[C@@H]4[C@@]5(C)CCC(=O)C(C)(C)[C@@H]5CC[C@]43C)[C@H]12 | 40.3 µM | > 50 µM |  |  |
| C=C(C)[C@@H]1CC[C@]2(COC(C)=O)CC[C@]3(C)[C@H](CC[C@@H]4[C@@]5(C)CC[C@H](OC(C)=O)C(C)(C)[C@@H]5CC[C@]43C)[C@@H]12 [BETULIN DIACETATE] | 36.8 µM | 3.4 µM |  |  |
| C=C(C)[C@@H]1CC[C@]2(C=O)CC[C@]3(C)[C@H](CC[C@@H]4[C@@]5(C)CC[C@H](O)C(C)(C)[C@@H]5CC[C@]43C)[C@@H]12 [BETULINALDEHYDE] | 6.4 µM | 3.3 µM | 70.4% |  |
| C=C(C)[C@@H]1CC[C@]2(C(=O)O)CC[C@]3(C)[C@H](CC[C@@H]4[C@@]5(C)CC[C@H](O)C(C)(C)[C@@H]5CC[C@]43C)[C@@H]12 [BETULINIC ACID] | 7.9 µM | 4.1 µM |  |  |
| C=C(C)[C@@H]1CC[C@]2(CO)CC[C@]3(C)[C@H](CC[C@@H]4[C@@]5(C)CC[C@H](O)C(C)(C)[C@@H]5CC[C@]43C)[C@@H]12 [BETULIN] | 27.4 µM | 4.8 µM |  |  |
| C=C(C)[C@@H]1CC[C@]2(C=O)CC[C@]3(C)[C@H](CC[C@@H]4[C@@]5(C)CCC(=O)C(C)(C)[C@@H]5CC[C@]43C)[C@@H]12 [BETULONAL] | 4.1 µM | 0.35 µM |  |  |
| C=C(C)[C@@H]1CC[C@]2(CO)CC[C@]3(C)[C@H](CC[C@@H]4[C@@]5(C)CCC(=O)C(C)(C)[C@@H]5CC[C@]43C)[C@@H]12 [BETULONE] | 29.3 µM | 0.19 µM |  |  |
| CC1(C)CC[C@]2(CO)CC[C@]3(C)C(=CC[C@@H]4[C@@]5(C)CC[C@H](O)C(C)(C)[C@@H]5CC[C@]43C)[C@@H]2C1 [ERYTHRODIOL] | 33.4 µM | > 50 µM |  |  |
| C=C(C)[C@@H]1CC[C@]2(C)CC[C@]3(C)[C@H](CC[C@@H]4[C@@]5(C)CCC(=O)C(C)(C)[C@@H]5CC[C@]43C)[C@@H]12 [LUPENONE] | 25.4 µM | 0.35 µM |  |  |
| C=C(C)[C@@H]1CC[C@]2(C)CC[C@]3(C)[C@H](CC[C@@H]4[C@@]5(C)CC[C@H](OC(C)=O)C(C)(C)[C@@H]5CC[C@]43C)[C@@H]12 [LUPENYL ACETATE] | 22.7 µM | 7.5 µM |  |  |
| C=C(C)[C@@H]1CC[C@]2(C)CC[C@]3(C)[C@H](CC[C@@H]4[C@@]5(C)CC[C@H](O)C(C)(C)[C@@H]5CC[C@]43C)[C@@H]12 [LUPEOL] | 38 µM | 9.9 µM |  |  |
| C=C(C)[C@@H]1CC[C@]2(C(=O)OC)CC[C@]3(C)[C@H](CC[C@@H]4[C@@]5(C)CC[C@H](O)C(C)(C)[C@@H]5CC[C@]43C)[C@@H]12 [METHYL BETULINATE] | 4.9 µM | 2.5 µM |  |  |
| CC1(C)CC[C@]2(C(=O)O)CC[C@]3(C)C(=CC[C@@H]4[C@@]5(C)CC[C@H](O)C(C)(C)[C@@H]5CC[C@]43C)[C@@H]2C1 [OLEANOLIC_ACID] | 4.8 µM |  |  | inactive |
| C[C@H]1[C@H](C)CC[C@]2(C(=O)O)CC[C@]3(C)C(=CC[C@@H]4[C@@]5(C)CC[C@H](O)C(C)(C)[C@@H]5CC[C@]43C)[C@H]12 [URSOLIC ACID] | 3.1 µM |  |  | inactive |
| C[C@H]1[C@H](C)CC[C@]2(CO)CC[C@]3(C)C(=CC[C@@H]4[C@@]5(C)CC[C@H](O)C(C)(C)[C@@H]5CC[C@]43C)[C@H]12 [UVAOL] | 46.8 µM | > 50 µM |  |  |
| CC1(C)CC[C@]2(C)CC[C@]3(C)C(=CC[C@@H]4[C@@]5(C)CC[C@H](O)C(C)(C)[C@@H]5CC[C@]43C)[C@@H]2C1 [beta-AMYRIN] | 48.8 µM | > 50 µM |  |  |
